Source: PubChem (several laboratories)
ARNT TACC3 PPI – disruptors of ARNT/TACC3 protein interaction, primary screen, biochemical, AlphaScreen, single concentration | inhibition, % at 9.99 µM | 0.66% of 390,000 active | AlphaScreen His-ARNT PAS-B/GST-TACC3 binding, luminescence; TACC3 fragment carries E629A point mutation;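 active means mean inhibition of replicates at least 50% and at least half of replicates each reaching 50%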;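 further: 0% = complete ARNT plus TACC3 wells and 100% = ARNT alone without TACC3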
UCH37 DUB inh – inhibitors of human UCH37 deubiquitinase, primary screen, biochemical, Ub-AMC cleavage, fluorescence; purified proteasome/UCH37; Ubiquitin carboxyl-terminal hydrolase isozyme L5 (Homo sapiens), Q9Y5K5; 0.33% of 330,000 active; inhibition, % (test concentration not listed);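 active means mean inhibition over replicate wells above about 20%, limit read from the data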;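 further: 0% = compound-free wells with enzyme and 100% = wells lacking proteasome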
Target sequence (Q9Y5K5 whole entry, looked up): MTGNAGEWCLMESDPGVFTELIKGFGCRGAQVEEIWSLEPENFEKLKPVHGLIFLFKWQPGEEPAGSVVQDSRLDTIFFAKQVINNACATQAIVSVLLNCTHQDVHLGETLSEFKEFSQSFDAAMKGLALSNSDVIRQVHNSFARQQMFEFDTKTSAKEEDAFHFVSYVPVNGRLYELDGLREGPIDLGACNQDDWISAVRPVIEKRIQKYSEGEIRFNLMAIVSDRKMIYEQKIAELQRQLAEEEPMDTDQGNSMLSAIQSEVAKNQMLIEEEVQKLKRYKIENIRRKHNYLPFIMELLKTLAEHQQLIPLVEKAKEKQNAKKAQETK
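assay system = human UCH37 enzyme supplied as purified proteasome complex | amount = proteasome at 0.15 nM in the dispensed enzyme solution | schedule = 30 min compound-proteasome preincubation then 25 min substrate reaction, room temperature | measured by = fluorescence, ex 355 nm, em 460 nm | benchmarks = no-proteasome wells (full inhibition) and compound-free wells (no inhibition)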
Efflux pump inh – inhibitors of Candida efflux pumps in yeast, primary screen, S. cerevisiae, Nile Red, multiplex; inhibition, % at 10 µM; AID 485275, 2010; 0.44% of 330,000 active; S. cerevisiae Candida pump triplex;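 active means plate passing quality check with inhibition over a set limit, or well fluorescence over plate mean plus 4 SD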;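 further: Nile Red retained in pooled yeast measured as flow cytometry median fluorescence; 0% = buffer negative control and 100% = Enniatin B positive control; higher means more Nile Red kept so more efflux inhibition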
RTF Ca sens inh – cardiac RTF calcium sensitivity inhibitors, primary screen, biochemical, IANBD-TnC fluorescence, EC70 calcium | AID 493244, 2011 | IANBD-labeled cardiac RTF, Ca2+ fluorescence | 0.12% of 340,000 active | inhibition, % at 7.15 µM | Troponin I, cardiac muscle (Homo sapiens) + Troponin T, cardiac muscle (Homo sapiens) + …;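 active means inhibition above the mean inhibition of all tested compounds plus 3 SD, cut at about 17% in these data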;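 further: assay run at fixed EC70 calcium of 1.6 mM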
SUMO Mot1 rescue – yeast Mot1-301 growth rescue at high temperature, primary screen, SUMOylation pathway inhibitor project, S. cerevisiae, ATP luminescence, 38.5C. 1% of 320,000 active. AID 2716, 2010. growth rescue, % at 18.8 µM. S. cerevisiae Mot1-301 growth rescue; percent above DMSO median, 100 means doubled;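 active means every valid replicate shows activation above 250% relative to neutral control wells; inactive means the rest, any valid replicate at or below 250%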;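 further: OY570 slx delta 5 strain wells were the positive control but not used for scaling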
cardiac RTF act – cardiac RTF calcium sensitivity activators, primary screen, biochemical, IANBD-TnC fluorescence, EC20 calcium | 0.24% of 340,000 active | Troponin I, cardiac muscle (Homo sapiens) + Troponin T, cardiac muscle (Homo sapiens) + … | AID 493008, 2010 | IANBD-labeled TnC RTF fluorescence at EC20 calcium; 0% EC20 calcium, 100% full calcium | activation, % at 7.2 µM;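 active means activation above the mean over all tested compounds plus 3 SD, cut at about 30% in these data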;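 further: rise in fluorescence read as greater calcium sensitivity of cardiac thin filaments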
Yeast Mot1 SUMO – growth restoration of Mot1-301 yeast on galactose, dose response, SUMO pathway inhibitor project, whole organism, S. cerevisiae, ATP luminescence, cherry-picked samples. shares compounds with SUMO Mot1 rescue. S. cerevisiae Mot1-301 galactose growth, 24 h; -100 = growth of slx-deleted rescue strain. growth activity, percent, % at 42 µM. 2,300 tested, under 10 active. AID 493004, 2010;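 active means Signal drops as the depositor expects, and the fitted half-maximal dose is no more than ten times the top valid tested dose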;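 further: more negative values mean stronger growth rescue toward the control strain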
* marks the source's active call; other numbers are inactive results; nt = no result given; + = active, no number; [ ] = remark or other dose. The list is not random: actives were taken first. Their share in the collection is about 2.1%.

SMILES	ARNT TACC3 PPI	UCH37 DUB inh	Efflux pump inh	RTF Ca sens inh	SUMO Mot1 rescue	cardiac RTF act	Yeast Mot1 SUMO
COc1ccccc1-n1c(O)c(/C=C2\C=Nc3ccccc32)c(=O)[nH]c1=O	-4	nt	0	-3	562*	5	0
CCOP(=O)(OCC)C(NC(=O)c1cccc([N+](=O)[O-])c1)C(Cl)(Cl)Cl (stereo not given)	nt	3	0	-6	710*	12	0
CN(C=O)CP(=O)(O)CN(C)C=O	-6	nt	0	3	570*	3	0
O=C(O)CC1OCC=C2CN3CCC45c6ccccc6NC4C1C2CC35 (stereo not given)	12	nt	0	-2	1	-8	nt
O=C(O)[C@H]1[C@H](CO)[C@H]2Cn3c(ccc(-c4ccc(F)cc4)c3=O)[C@@H]1N2CC1CCCCC1	1	nt	nt	nt	nt	nt	nt
CCC(C)N1C(=O)/C(=C\c2ccc(N3CCCCCC3)cc2)C(=O)NC1=S (stereo not given)	-6	4	0	-9	-10	5	nt
CC(=O)C1(c2ccccc2)CCNCC1	-3	0	0	-4	706*	-4	0[21 µM]
Cc1c(N=Cc2c(O)n(CCc3ccc(F)cc3)c(=O)[nH]c2=O)c(=O)n(-c2ccccc2)n1C	4	4	0	4	-2	3	nt
O=C(Cc1ccncc1)N1CCCCN2[C@@H](CO)[C@@H](c3ccc(C#Cc4ccccc4F)cc3)[C@@H]2C1	-5	nt	nt	nt	nt	nt	nt
Oc1ccc2c3c1O[C@H]1c4[nH]c5ccccc5c4C[C@@]4(O)[C@@H](C2)N(CC2CC2)CC[C@]314	4	0	0	13	-1	5	nt
Cc1nc2ccccc2c(=O)n1-c1ccc(F)cc1F	1	1	0	-6	-1	-6	nt
Cc1cc(Oc2cc(NN3CCCCC3)c([N+](=O)[O-])cc2[N+](=O)[O-])ccc1[N+](=O)[O-]	-10	nt	0	1	752*	-3	0
O=C(O)[C@@H]1[C@@H](CO)[C@@H]2Cn3c(cccc3=O)[C@H]1N2C(=O)c1ccccc1	9	nt	nt	nt	nt	nt	nt
Cc1cc(N(CCCl)CCCl)ccc1C=NNC(=O)c1ccco1	nt	-63	nt	nt	nt	nt	nt
O=C1NC(=O)C(=Cc2ccc(N3CCOCC3)cc2)C(=O)N1	-13	6	0	-5	505*	-2	0
CC(=O)N1CC(=O)Nc2ccc(Cl)cc2C1c1ccccc1 (stereo not given)	0	2	0	-7	+	2	1
O=C(O)c1cc(Oc2ccc(C(F)(F)F)cc2Cl)ccc1[N+](=O)[O-]	-2	nt	0	12	514*	-1	0
CCOP(=O)(OCC)C(NC(=O)c1cccc(C)c1)C(Cl)(Cl)Cl (stereo not given)	-3	4	0	-9	971*	5	0
O=C(O)C1C(C(=O)O)C2(Cl)C(Cl)=C(Cl)C1(Cl)C2(Cl)Cl (stereo not given)	nt	-1	0	4	400*	-2	1
COc1ccc(C#Cc2ccc([C@H]3[C@H]4CN(C(=O)Cc5ccccc5)CCCCN4[C@H]3CO)cc2)cc1	-5	nt	nt	nt	nt	nt	nt
Cc1cc(C)n(CCOC(=O)C2C(C=C(Cl)Cl)C2(C)C)n1 (stereo not given)	26	6	0	-7	905*	-2	0
C=C1C2C[C@@]3([C@@H]1O)[C@@H](C[C@@H]2O)[C@@]12C4[C@@H]3C[C@@H]1[C@@](C)(CC[C@@H]2O)CN4CC	-3	nt	0	11	405*	-2	0
CCN1C(=O)/C(=C/c2ccc3c(c2)CCN3CCCCl)C(=O)NC1=S	nt	3	0	-9	-9	-6	nt
